This is a sample that favours compounds with a hit; in the whole collection about 3.4% have one here.
Runt-CBFb FRET – inhibitors of RUNX1 Runt–CBFb binding, primary screen, biochemical, FRET, Cerulean-Runt, Venus-CBFb, uHTS. Runt-related transcription factor 1 (Homo sapiens) + Core-binding factor subunit beta …. Cerulean-Runt/Venus-CBFb FRET ratio 530/480, 1 h. inhibition, % at 20 µM. 220,000 tested, 0.46% active. AID 1496, 2009;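 active = inhibition over about 50% at 20 µM in the single-dose screen, limit read from the data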
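Measured by: fluorescence energy transfer, 422 nm excitation, 530/480 nm emission; Assay system: Cerulean-Runt domain; Medium: Tris pH 7.5 buffer with BSA; Measure: loss of energy transfer signal; Controls: 5 µM unlabeled CBFb as full-inhibition high control; Incubation: protein complex preformed 1 h, compound exposure 1 h, room temperature, dark.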
PHOSPHO1 inh – PubChem AID 1565 | Phosphoethanolamine/phosphocholine phosphatase (Homo sapiens), Q8TCT1 | recombinant PHOSPHO1, absorbance phosphatase assay | inhibition, % at 13.3 µM | 290,000 tested, 1.1% active; in the data active = inhibition above about 60%
Target sequence (Q8TCT1 whole entry, looked up): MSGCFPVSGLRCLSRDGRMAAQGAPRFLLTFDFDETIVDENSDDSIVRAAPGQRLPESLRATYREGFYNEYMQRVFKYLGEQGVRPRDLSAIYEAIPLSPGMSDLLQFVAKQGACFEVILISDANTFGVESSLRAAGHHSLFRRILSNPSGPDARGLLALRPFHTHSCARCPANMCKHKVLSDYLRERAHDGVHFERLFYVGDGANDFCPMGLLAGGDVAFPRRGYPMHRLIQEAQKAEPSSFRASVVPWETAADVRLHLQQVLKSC
RanGTP-Impb inh – inhibitors of RanGTP-importin-beta interaction, primary screen, biochemical, FRET, CFP-Ran, YFP-importin-beta, homogeneous; cell-free CFP-Ran/YFP-importin-beta FRET ratio; Ran GTPase (GTP-bound) - importin-beta complex; inhibition, % (concentration not given with the values); 300,000 tested, 1.1% active;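 active = more than half of the replicate wells show a fall in the fluorescence ratio signal beyond about 16%, limit read from the data, passing the limit was not always enough; inconclusive = exactly half of the replicate wells pass the set limit; inactive = fewer than half of replicates pass the limit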
Runt-SMMHC FRET – inhibitors of RUNX1 Runt–CBFb-SMMHC binding, primary screen, biochemical, FRET, Cerulean-Runt, Venus-CBFb-SMMHC, uHTS; inhibition, % at 20 µM; 220,000 tested, 0.74% active; AID 1434, 2008; Runt-related transcription factor 1 (Homo sapiens) + Core-binding factor subunit beta …; Cerulean-Runt/Venus-CBFb-SMMHC FRET ratio 530/480, 1 h;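 active = mean inhibition across duplicate retests at 20 µM reaching about 50%, limit read from the data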;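 note: inhibitors lower the FRET ratio by blocking Runt binding to CBFb-SMMHC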
Wee1 stabilizer – Wee1 degradation inhibitors, primary screen, cell-based, HeLa, Wee1K328M-luciferase, luminescence; Wee1-like protein kinase (Homo sapiens), P30291; reporter increase, % at 5 µM; 220,000 tested, 1.2% active; AID 1321, 2008; HeLa Luc-Wee1K328M stability; 100% = proteasome inhibitor MG132 effect;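 active = activation above the mean of all tested compounds plus 3 SD, set per screening run, cut at about 8.8% in these data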;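 note: cells exposed to compound for 20 h before luminescence read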
HMGR II inh – inhibitors of E. faecalis class II HMGR, primary screen, biochemical, Enterococcus faecalis. HMG-CoA reductase (Enterococcus faecalis, mvaE). purified E. faecalis HMGR, NADPH absorbance 340 nm kinetic. inhibition, % at 10 µM. 190,000 tested, 0.41% active. AID 1066, 2008;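 active = inhibition above a set limit, the median over all tested compounds plus 3 SD, cut at about 9.5% in these data; inconclusive = no clear call, values can overlap the other calls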;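 note: enzyme runs in reverse so mevalonate oxidation gives rising NADPH absorbance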
Of the large screens only hits and unclear results are named; the others gave an inactive call.

Cc1cccc(C)c1N(CC(=O)NC1CCCCC1)C(=O)c1csnn1	none (no result: Runt-CBFb FRET, Runt-SMMHC FRET, Wee1 stabilizer, HMGR II inh)
COc1cc(OC)cc(C(=O)Nn2c(C)nc3ccccc3c2=O)c1	none
CC(C)c1ccccc1NC(=O)COC(=O)c1c2c(nc3ccccc13)CCN(Cc1ccccc1)C2	Wee1 stabilizer 9.5
C=CCN(C(=O)c1csnn1)C(C(=O)NC1CCCC1)c1c(F)cccc1Cl (stereo unspecified)	none (no result: Runt-CBFb FRET, Runt-SMMHC FRET, Wee1 stabilizer, HMGR II inh)
COc1cc2cc(CN(C(=O)NC3CCCCC3)C3CCCC3)c(=O)[nH]c2cc1OC	Wee1 stabilizer 8.8
CC(C)OC(=O)Nc1ccc2c(c1)N(C(=O)N1CCN(C)CC1)c1ccccc1CC2	Wee1 stabilizer 11 (no result: HMGR II inh)
CCOC(=O)c1sc2nc(-c3ccccc3)ccc2c1N	RanGTP-Impb inh 30, Wee1 stabilizer 11
Cc1cc(C(=O)O)ccc1N/C=C1\CCCC(C)C1=O (stereo unspecified)	none
Cc1ccccc1Nc1nc(N)nc(CN2CCN(Cc3ccc4c(c3)OCO4)CC2)n1	HMGR II inh 17
COc1ccc(CC(=O)Nc2cccc(C(=O)Nc3cccc(C)c3)c2)cc1	none
O=C(COc1ccc(Oc2ccccc2)cc1)NCc1cn2ccccc2n1	Wee1 stabilizer 10
CCOc1cc2[nH]c(=S)n(C(C)C)c(=O)c2cc1OCC	PHOSPHO1 inh 71
COC(=O)c1c(NC(=O)C2CC2)sc2c1CCCC2	none
CCN(CC)S(=O)(=O)c1cccc(C(=O)N[C@@H](C)c2nc3ccccc3[nH]2)c1	Wee1 stabilizer 9.9
CCOC(=O)C1CCN(S(=O)(=O)c2cccc(-c3cn4cc(Cl)ccc4n3)c2)CC1	PHOSPHO1 inh 96.9
CC(OC(=O)CCOc1ccccc1)C(=O)Nc1ccc(Cl)cn1 (stereo unspecified)	none (no result: Runt-CBFb FRET, Runt-SMMHC FRET, Wee1 stabilizer, HMGR II inh)
CN1CCc2c(sc(NC(=O)C3CCN(S(=O)(=O)c4cccs4)CC3)c2C(N)=O)C1	RanGTP-Impb inh 131.5 (no result: Runt-CBFb FRET, PHOSPHO1 inh, Runt-SMMHC FRET, Wee1 stabilizer, HMGR II inh)
Cc1ccccc1-c1oc(C)c(C)[n+]1[O-]	HMGR II inh 15
Cc1ccc(-c2nnc(SCC(=O)N3CCCC3)o2)cc1	none
Cc1ccc(S(=O)(=O)NCC(=O)OCC(=O)N(C)C2CCS(=O)(=O)C2)cc1 (stereo unspecified)	none (no result: Runt-CBFb FRET, PHOSPHO1 inh, Runt-SMMHC FRET, Wee1 stabilizer, HMGR II inh)
CN1CCc2c(sc(NC(=O)CS(=O)(=O)c3ccc(F)cc3)c2C(N)=O)C1	RanGTP-Impb inh 163 (no result: Runt-CBFb FRET, PHOSPHO1 inh, Runt-SMMHC FRET, Wee1 stabilizer, HMGR II inh)
O=[N+]([O-])c1cccnc1N1CCCCC1	RanGTP-Impb inh inconclusive
CCn1c(-c2cc(-c3cccc(OC)c3)nc3ccccc23)n[nH]c1=S	PHOSPHO1 inh 92
Cc1ccccc1NC(=O)Cc1nc(COC(=O)c2cc([N+](=O)[O-])ccc2N)cs1	none (no result: Runt-CBFb FRET, Runt-SMMHC FRET, Wee1 stabilizer, HMGR II inh)
C=CCSc1nnc(-c2ccccc2N=Cc2c(C)[nH]n(-c3ccccc3)c2=O)c(=O)[nH]1	PHOSPHO1 inh 69
O=C(COC(=O)c1cc(S(=O)(=O)N2CCCCC2)ccc1N1CCOCC1)NC1CCS(=O)(=O)C1 (stereo unspecified)	HMGR II inh 14
CC1CCN(C(=O)CSc2nc3ccccc3s2)CC1	RanGTP-Impb inh 28
CCn1c(-c2ccccc2O)n[nH]c1=S	PHOSPHO1 inh 65
Cc1ccc(S(=O)(=O)N2CCOCC2)cc1NC(=O)CN(C)C1CCS(=O)(=O)C1 (stereo unspecified)	Wee1 stabilizer 9.0 (no result: HMGR II inh)
CCCCN(C(=O)c1ccc(N(C)S(=O)(=O)c2ccc(C)cc2)cc1)c1c(N)n(CCCC)c(=O)[nH]c1=O	none (no result: Runt-CBFb FRET, PHOSPHO1 inh, Runt-SMMHC FRET, Wee1 stabilizer, HMGR II inh)
O=C(NCc1ccccc1Cl)C(=O)NCC(c1ccco1)N1CCOCC1 (stereo unspecified)	none
Cc1cc(C)cc(NC(=O)CCCN2C(=O)C(c3ccccc3)Oc3cccnc32)c1 (stereo unspecified)	none (no result: Runt-CBFb FRET, Runt-SMMHC FRET, Wee1 stabilizer, HMGR II inh)
CC(C)N1C(=O)S/C(=C\c2ccc(-c3ccc(Cl)c(C(=O)O)c3)o2)C1=O	RanGTP-Impb inh 26 (no result: Runt-CBFb FRET, Runt-SMMHC FRET, Wee1 stabilizer, HMGR II inh)
Oc1ccc(-c2nc3ccccc3s2)c(O)c1	none (no result: HMGR II inh)
O=C1/C(=C/c2ccco2)SC(=S)N1c1cccnc1	PHOSPHO1 inh 61 (no result: HMGR II inh)
O=C(N/C(=C/c1ccccc1)C(=O)N1CCCCC1)c1ccco1	none (no result: Runt-CBFb FRET, PHOSPHO1 inh, Runt-SMMHC FRET, Wee1 stabilizer, HMGR II inh)
COC(=O)c1ccccc1NC(=O)CSc1nnc(CNS(=O)(=O)c2ccc(C)cc2)n1C	HMGR II inh 14
Cn1c2ccccc2c(=O)c2cc(C#CC3(O)CCCCC3)ccc21	RanGTP-Impb inh 169 (no result: Runt-CBFb FRET, Runt-SMMHC FRET, Wee1 stabilizer, HMGR II inh)
CN1CCN(c2nc(NCc3ccco3)nc(N)c2[N+](=O)[O-])CC1	PHOSPHO1 inh 60 (no result: HMGR II inh)
Cc1c(O)ccc(C(=O)CN2CCN(c3ccccc3)CC2)c1O	none (no result: Runt-CBFb FRET, Runt-SMMHC FRET, Wee1 stabilizer, HMGR II inh)
Cc1cccn2c(=O)c3cc(C#N)c(=NC(=O)c4cccs4)n(CCCOC(C)C)c3nc12	Runt-CBFb FRET 79, RanGTP-Impb inh 81, Runt-SMMHC FRET 88 (no result: HMGR II inh)
CCOC(=O)C(Sc1nn(C)c(=S)s1)C(C)=O (stereo unspecified)	PHOSPHO1 inh 97
CC(=O)CSc1nc(N)c(C#N)c(-c2cccs2)c1C#N	none
O=C(Nc1ccc(Oc2ccc(NC(=O)C3CCCO3)cc2)cc1)C1CCCO1 (stereo unspecified)	none
CCOC(=O)C1CCN(S(=O)(=O)c2cccc(-c3cn4ccccc4n3)c2)CC1	PHOSPHO1 inh 84.1
CCCCN(C)C1=CC2=CC(=C(C#N)C#N)CCC2CC1 (stereo unspecified)	RanGTP-Impb inh 92, Runt-SMMHC FRET 58
CCOC(=O)CSc1ccc(S(=O)(=O)N2CCC(C)CC2)cc1[N+](=O)[O-]	none
c1ccc(C2=NN(c3ccccc3)CC2)cc1	RanGTP-Impb inh inconclusive (no result: HMGR II inh)
CCn1c(-c2ccc(OC)c(OC)c2)n[nH]c1=S	none
CC(C)(C)C(=O)NN=C1CCC(c2ccccc2)CC1 (stereo unspecified)	none (no result: Runt-CBFb FRET, Runt-SMMHC FRET, Wee1 stabilizer, HMGR II inh)
COc1cc(/C=N/OCC(=O)Nc2cc(C)cc(C)c2)ccc1OCc1ccc(Cl)cc1	RanGTP-Impb inh 25.5
COc1cc(/C=C2\C(=O)N(c3ccc(NC(C)=O)cc3)N=C2c2ccccc2)ccc1O	none (no result: RanGTP-Impb inh)
O=C(CSc1nccn1-c1cccc(Cl)c1)Nc1ccc2c(c1)OCCO2	PHOSPHO1 inh 74.1
CN(CC(=O)Nc1ccccc1C(F)(F)F)C(=O)c1ccc(N2C(=O)CCC2=O)cc1	none (no result: Runt-CBFb FRET, PHOSPHO1 inh, Runt-SMMHC FRET, Wee1 stabilizer, HMGR II inh)
CC1=C/C(=C(\c2cc(C)c(O)c(Br)c2)c2ccccc2S(=O)(=O)O)C=C(Br)C1=O	none (no result: Runt-CBFb FRET, Runt-SMMHC FRET, Wee1 stabilizer, HMGR II inh)
Cc1ccc(NC(=O)Cc2nnc(SCC(=O)c3ccc(Br)cc3)n2C)cc1Cl	PHOSPHO1 inh 78
CSc1nnc(-c2ccccc2)c(-c2ccccc2)n1	Wee1 stabilizer 8.9 (no result: HMGR II inh)
CCN(CC)C1=CC2=CC(=C(C#N)C#N)CCC2CC1 (stereo unspecified)	Runt-SMMHC FRET 83 (no result: RanGTP-Impb inh)
CCN1C(=O)CC2(C[N+]3(C)CCC2CC3)C1=O (stereo unspecified)	none
CCn1c(C)cc(/C=C2\NC(=O)N(Cc3ccccc3)C2=O)c1C	PHOSPHO1 inh 70
CCc1cc2cc3c(cc2nc1SCC(=O)Nc1cc(C)on1)OCO3	none
